Reference: the EternaBench riboswitch data

Tested on: MS2 coat protein
Assay: apparent Kd, MS2 coat protein; higher = weaker binding; RNA-MaP array; FMN 200 µM where present
Procedure, shortened: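 Green signal was scaled to red-channel RNA signal and control-cluster median Fmax, and the apparent Kd was taken as the median of filtered per-cluster binding-curve fits. The binding series used SNAP-549-labelled MS2 coat protein from 0.7 or 1.5 nM, doubling to 3 µM, on designs transcribed by stalled E. coli RNA polymerase on Illumina sequencing-chip clusters. Each series ran without and then with constant ligand in 100 mM Tris-HCl pH 7.5, 80 mM KCl, 4 mM MgCl2, BSA, DTT, yeast tRNA and Tween-20.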

[1] = designed as: ON switch for flavin mononucleotide, no ligand
[2] = ligand present: flavin mononucleotide, designed as: ON switch for flavin mononucleotide
[3] = designed as: OFF switch for flavin mononucleotide, no ligand
[4] = ligand present: flavin mononucleotide, designed as: OFF switch for flavin mononucleotide

Sequence | apparent Kd [1] | apparent Kd [2] | apparent Kd [3] | apparent Kd [4]
UUAAUUAUACAAGGAUAUCUAUUGUUGUUUCGACUUACAUGAGGAUCACCCAUGUUAAUAUGUUUAGAGAAGGUGUAUUUUCAG | 55.1 nM | 35.8 nM |  | 
UUACACUUGAGGGUCUCCCUUGACAUGAGGAUCACCCAUGUGCAGGAUAUACGUGUGAUGGUAUAGUAGAAGGGCACUCUAUGU |  |  | 23 nM | 29.7 nM
UUACAUACAAAGGUACAUGAGGAUCACCCAUGUUUAUUGGGAAGAAGGGUAACAGUACUACAUAUAUAGGAUAUUUCACAAAUG | 195 nM | 144 nM |  | 
UUACAUACAAAGUUACAUGAGGAUCACCCAUGUUUAUUGGGAAGAAGGGUAACAUUAUUAAAUAUAUAGGAUAUUUCACAAUUG | 558 nM | 359 nM |  | 
UUACCUCAUAUGGUUACAUGAGGAUCACCCAUGUGAAUAGCACAGGAUAUCACGAGGGCCACGUGUGAGAAGGGUGAUGUGAGG | 438 nM | 167 nM |  | 
UUACCUCAUGAGAAGGACAUGAGGAUCACCCAUGUAGGAUAUCGUGGGAGACUGGUAUUGAAUCUUCGGAUUCAAUACCUGUCU | 454 nM | 27.9 nM |  | 
UUACCUCAUGAGAAGGCGAUCAUGAAACAUGAUCGAGGAUAUCAUGUAAACAUGAGGAUCACCCAUGUAUGGGUAUUAUGGUAA | 166 nM | 44.1 nM |  | 
UUACUAUUACAGAAGGUUAAAUAAUAUAUAAAUGAAGGAUAUGUAACAUGAGGAUCACCCAUGUUUCACCCACAUGAGGAUCAC |  |  | 13.9 nM | 12 nM
UUACUCAUGUAAGGAUAUGCAGCCGAAACGGCUGCAGAAGGUACUAAAAUACAUGAGGAUCACCCAUGUCUUUUUAUUUUAGAC | 197 nM | 129 nM |  | 
UUACUCAUGUAAGGAUAUGCAGCCGAAACGGCUGCAGAAGGUACUACAAUACAUGAGGAUCACCCAUGUAAAAUAAAUAAAGUU | 53.7 nM | 22.7 nM |  | 
UUACUCAUGUAAGGAUAUGCAGCCGUUUCGGCUGCAGAAGGUACUAUACUACAUGAGGAUCACCCAUGUCUAUAAAAUAAAGAC | 123 nM | 44.4 nM |  | 
UUACUGCGAGGAUAUGCGAUCCAGACCAUGAUGUAAUUCCGACAUGAGGAUCACCCAUGUAGAAGGUGCAGUGG |  |  | 22.4 nM | 27.1 nM
UUACUUCAUGAGAAGGACAUGAGGAUCACCCAUGUAGGAUAUCGUGGGAGACUGGUAUUGAAUCUUCGGAUUCAAUACCAGUCU | 56.9 nM | 9.15 nM |  | 
UUACUUUUACAGAAGGUUUAAUAAUAUAUAAAAGAAGGAUAUGUAACAUGAGGAUCACCCAUGUUUCACCCACAUGAGGAUCAU |  |  | 11.5 nM | 9.79 nM
UUAGCAACAUGAGGAUCACCCAUGUAGGAUAUCGCUAUUGUAAUCAUGAAACAUGAUUACAAUAGCGAGAAGGACAUAUGCUAA |  |  | 6.42 nM | 9.48 nM
UUAGCAACAUGAGGAUCACCCAUGUAGGAUAUCGCUAUUGUAAUCAUGAAACAUGAUUACAAUAGCGAGAAGGACAUAUGCUAG |  |  | 9.88 nM | 10.7 nM
UUAGCGUAGGUAAGGAUAUGCUGGUCUAAUGAUCAGCAGAAGGUACAUGAGGAUCACCCAUGUGGAUUCGUUAU |  |  | 18.5 nM | 37 nM
UUAUACAUGAGGAUCUCCCAUGACAUGAGGAUCACCCAUGUGCAGGAUAUACGUGUUAUAAUAUAGUAGAAGGGCAGUCUAUAU |  |  | 36.8 nM | 104 nM
UUAUACGUUGAGGAUAUGCGAAUAAGUAUAGUUGCAGAAGGCGAUACAUGAGGAUCACCCAUGUUCAUGGACAU |  |  | 126 nM | 180 nM
UUAUACGUUGAGGAUAUGCGACUUUGUAUAGUUGUAGAAGGCGAUACAUGAGGAUCACCCAUGUUUAUGGGCAU |  |  | 323 nM | 554 nM
UUAUAUAGUGUGAGGAUAUGCUGGUCCUUGGAUCAGCAGAAGGCACAUGAGGAUCACCCAUGUAGUUUAUUAUU |  |  | 30.2 nM | 130 nM
UUAUAUAGUGUGAGGAUAUGCUGGUCCUUGGAUCAGCAGAAGGCACAUGAGGAUCACCCAUGUAGUUUAUUUUA |  |  | 29 nM | 129 nM
UUAUGAUUAAGAGGAUAUAUACAACAUGAGGAUCACCCAUGUACCCAUGUAGUAGAAGGCUUAUUUUUAUAUAAUAAUAUAAUU | 143 nM | 47.6 nM |  | 
UUAUGGUUCAAGAAGGAUGUAUUUGACUUGUACAUAGGAUAUUGUUAUAUUGUUAAUUAUUGUAACAUGAGGAUCACCCAUGUA | 7.84 nM | 7.77 nM |  | 
UUAUUACGAGGAUAUCGUUUUUAUCACAUGAGGAUCACCCAUGUAAUUUAUGUUUCGUUUCGAGAAGGCGUUUGUU |  |  | 23.4 nM | 19.6 nM
UUAUUAGCAGGAUAUAUCCACGACCACAUGAGGAUCACCCAUGUGGCCGCUUGAGGUUGUAUAGAAGGGCUUUAUU |  |  | 15.3 nM | 14.6 nM
UUAUUAGCAGGAUAUAUCCAGGAUUACAUGAGGAUCACCCAUGUGACCGCUUGAGAUUCUAUAGAAGGGCUUUAUU |  |  | 29.6 nM | 29.8 nM
UUAUUAGCAGGAUAUAUCCGGGAUAACAUGAGGAUCACCCAUGUGACCGCUUGAUAUCCUAUAGAAGGGCUUUAUU |  |  | 19.9 nM | 31.4 nM

Sequence | apparent Kd [1] | apparent Kd [2] | apparent Kd [3] | apparent Kd [4]
UUAUUAUAUGAAGGAUAUACUUAACAUGAGGAUCACCCAUGUGGUGUUGUGAGUGAGUGAGUUUAGUAGAAGGUCAAUUCUUUU |  |  | 425 nM | 623 nM
UUAUUAUAUGUAGGAUAUGCAUAUUAUUAUUAUGCAGAAGGACAUGAGGAUCACCCAUGUAUAUUAUUGUUAUAUAUUAUAUAU |  |  | 24.8 nM | 39.3 nM
UUAUUAUAUGUAGGAUAUGCAUAUUGUUGUUAUGCAGAAGGACAUGAGGAUCACCCAUGUAUAUUAUUGUUAUAUAUUGUAUAU |  |  | 24.6 nM | 30.5 nM
UUAUUUAUGUAAGGAUAUCGAUUAUAUACACAUCCGACAUGAGGAUCACCCAUGUUUUAUUUUUUCGAGAAGGUACAUUGUCGG | 76.5 nM | 74.7 nM |  | 
UUAUUUUGUCAAGGAUAUGUAGUAUUGAUUUGAAAACAUGAGGAUCACCCAUGUAUAUGGUGGGAACAGAAGGUGAAUGUUGAA |  |  | 311 nM | 290 nM
UUAUUUUUACAGAAGGUUUAAUAAUAUAUAUGAGAAGGAUAUGUAACAUGAGGAUCACCCAUGUUUCAUCUAUAUGAGGAUCAU |  |  | 6.69 nM | 6.32 nM
UUAUUUUUACAGAAGGUUUAAUAAUAUGUAUGAGAAGGAUAUGUAACAUGAGGAUCACCCAUGUUUUGUCUAUAUGAGGAUCAU |  |  | 8.2 nM | 7.9 nM
UUCAAGGAAGGAUAUCUCGGCCCGGACAUGAGGAUCACCCAUGUUGUUUUUAGAUUCGUGAGAGAAGGUCUUAUAU |  |  | 38.8 nM | 26.5 nM
UUCAUCAAUGAAGGAUAUCUAUGUCCAACAUGAGGAUCACCCAUGUUGAGGAUCACCUAUGUAAAGGAGAAGGUUAAUAUAACU | 6.96 nM | 6.42 nM |  | 
UUCCGGCGUGUAGGAUAUGGAUCCGAUUAGGAUCCAGAAGGACAUGAGGAUCACCCAUGUACAUGUAAACAGUCAUCACCGGAA |  |  | 6.09 nM | 7.65 nM
UUCCGGCGUGUAGGAUAUGGAUCCGAUUAGGAUCCAGAAGGACAUGAGGAUCACCCAUGUACAUGUAAACAGUCAUCACCGGAC |  |  | 9.63 nM | 87.3 nM
UUCCUCAAGUAAGGAUAUACCACGGUAUGCUGAGUAGAAGGUACAUGAGGAUCACCCAUGUGCAUCCCACGAUUGCAUUGGUCA |  |  | 30.4 nM | 145 nM
UUCGAGCCAAGGCUCGCGAGUACACAGGAUAUGAAAAGUCACAUGAGGAUCACCCAUGUCCAAAAUCAGAAGGGUGAGACUAAG | 520 nM | 101 nM |  | 
UUCGCUAAGGUGUAGCGAGACAUGCAAGAAGGGUGAAGAACAUGAGGAUCACCCAUGUAAUCCUUACAGGAUAUUGAUUGACGA | 307 nM | 181 nM |  | 
UUCGGACUAUCAGGAUAUGGUGUAGCCUAGUAAAGGACAUGAGGAUCACCCAUGUACCAUUGGUGCCAGAAGGGAUGAUCCUAC | 141 nM | 55.3 nM |  | 
UUCGGCGCACAGAAGGAUCGGUACAUGAGGAUCACCCAUGUAAGCAAAGAUAGGAUAUGUGGAGCUUACAGGGAAAAUGAACAA | 93.2 nM | 19 nM |  | 
UUCGGCGCAGGAUAUACAGUUUUGUGUUGAAUCGGCGCGGGACAUGAGGAUCACCCAUGUAGAAGGGUGUUGAA |  |  | 682 nM | 470 nM
UUCGUGCAGCUUUGCUGUACGCGUACAUGAGGAUCACCCAUGUAGGAUAUGGUAGGCAUUGCUUACUAGAAGGAUAGUGUGAUC |  |  | 124 nM | 32.2 nM
UUCGUGCAGCUUUGCUGUACGCGUACAUGAGGAUCACCCAUGUAGGAUAUGGUAGGCCAAGCUUACUAGAAGGAUAUAGUGAUC |  |  | 95.5 nM | 88.7 nM
UUCUUGGCAGGAUAUGCUCUCUUAGACAUGAGGAUCACCCAUGUGUUCAUUCUUUCUUUUGCAGAAGGGCCUUAAU |  |  | 56.5 nM | 69.9 nM
UUGAAUUGAAACAUGAGGAUCACCCAUGUGUCAUAAUUGACAUAGGAUAUGCUUAUACUUUUAAAGCAGAAGGAUGACGAUACU | 23.8 nM | 8.8 nM |  | 
UUGACGGCAGGAUAUACAUGAGGAUCACCCAUGUAAAUUUUUCGUUUAACUUGAAUGUGUAGAAGGGCCAAAAC |  |  | 22.7 nM | 19.5 nM
UUGAGGUCAGGAUAUGCAUGGCGGGACUUGCGUCGUGGCGUGCAGAAGGGACAUGAGGAUCACCCAUGUGGAGU |  |  | 145 nM | 236 nM
UUGAUAAGGAGAGGAUAUGGACAUGAGGAUCACCCAUGUACAUGGGAAUAUUUACUGAAUUCUUACUAGAAGGCUUACAUAUUU |  |  | 15.7 nM | 13.3 nM
UUGAUAAGGAGAGGAUAUUGACAUGAGGAUCACCCAUGUACAUGGGAAUAUUUACUGAAUUCUUACGAGAAGGCUUACAUAUUU |  |  | 124 nM | 66.7 nM
UUGAUGUCAUCAGGAUAUAGUAUUUAAGACAUAUAUUUUUUCAAACAUGAGGAUCACCCAUGUCGCUAGAAGGGAUUAUAGAUU |  |  | 41 nM | 35.6 nM
UUGAUUAUACAAGGAUAUCAAUUGUAAUUGAGACUUACAUGAGGAUCACCCAUGUUAAUAUUUUUUGAGAAGGUGUAUUUUCAG | 27.2 nM | 25.4 nM |  | 
